The results in this text go back to ChEMBL document CHEMBL4385623, “Advances in the structural studies of antibiotic potentiators against Escherichia coli” (2019).

In brackets after ≈: the same amount, converted by molar mass. Activity calls are given as the source filed them. The calls are words filed in the database; no cut-off is given here. Peptide text beside a SMILES is read from it. * marks the point of attachment. βNA = c1ccc2cc(N*)ccc2c1 Where only a bound is given, the exact number is not on record here.

Assay [1] has as its system Escherichia coli. The assay can be described thus: Induction of outer membrane permeabilization in Escherichia coli ATCC 25922 assessed as increase in propidium iodide uptake at 3.13 to 25 ug/ml by PI staining based flow cytometric analysis. Type of assay: functional, organism-based. The gist of the method:
(§1)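 Flow cytometry. Log-phase cells grown in CAMH and diluted in PBS to 4 × 10^6 CFU/ml. Compound added at 1/32–¼ MIC (DMSO vehicle controls), in triplicate. Propidium iodide added at 50 μM final; 1 h in the dark at room temperature. Excitation 488 nm, emission 620/30 nm, 30,000 cells per sample. Result is percent PI-positive cells.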
In general terms: A flow cytometer gives signals particle by particle.

Assay [2] has as its system Escherichia coli. The assay can be described thus: Potency index, ratio of potentiation of clarithromycin-induced antibacterial activity of PAbetaN to potentiation of clarithromycin-induced antibacterial activity of test compound against Escherichia coli ATCC 25922 assessed as fold reduction in clarithromycin MIC at 12.5 uM incubated for 24 hrs by spectrophotometric based assay. Type of assay: functional.

Assay [3] relates to Escherichia coli. The assay can be described thus: Disruption of membrane potential in Escherichia coli ATCC 25922 at 25 ug/ml incubated fro 30 mins by DiOC2 probe based flow cytometric analysis. Type of assay: functional, organism-based. In a few lines:
(§2)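 Log-phase cells grown in CAMH, diluted in PBS to 2 × 10^6 CFU/ml, and treated with compound at ¼ MIC. Controls were DMSO vehicle and 2 μg/ml CCCP, with 0.2% DMSO in all tubes, in triplicate. DiOC2 added at 30 μM; 30 min in the dark at room temperature. Flow cytometry at 488 nm excitation, 10,000 cells. Red (620/30) to green (525/20) fluorescence ratio reported.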

Assay [4] concerns Escherichia coli ATCC 25922. The assay can be described thus: Inhibition of AcrAB-TolC efflux pump in Escherichia coli ATCC 25922 assessed as inhibition of Hoechst 33342 efflux at 3.13 to 25 ug/ml pre-incubated for 5 mins followed by glucose addition by Hoechst 33342 staining based fluorescence assay. The gist of the method: (§3)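 Overnight cells washed and resuspended in PBS + 1 mM MgCl2 to OD600 1.0. Energy depleted with 3.13 μM CCCP for 20 min at 37 °C. Loaded with 10 μM Hoechst 33342 for 20 min, then mixed with compound (1/32–¼ MIC, DMSO vehicle) and preincubated 5 min at 37 °C. Efflux started with 50 mM glucose. Fluorescence (ex 355/em 460 nm) read each minute for 40 min at 37 °C.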

Assay [5] has as its system Escherichia coli. The assay can be described thus: Induction of outer membrane permeabilization in Escherichia coli ATCC 25922 assessed as increase in NPN uptake at 3.13 to 25 ug/ml incubated for 10 mins by fluorescence assay. Type of assay: functional, organism-based. In a few lines: (§4)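 Log-phase cells grown in CAMH, washed, and resuspended in PBS to OD600 1.0. NPN added at 10 μM final for 10 min at room temperature. Compound (1/32–¼ MIC, DMSO vehicle) added, four replicates, then 10 min in the dark at room temperature. Fluorescence read at ex 350/em 420 nm. The 10-min average, minus vehicle wells, is the corrected value.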

The subject of assay [6] is Escherichia coli. Kind of assay: Induction of inner membrane permeabilization in Escherichia coli ATCC 25922 assessed as increase in propidium iodide uptake at 3.13 to 25 ug/ml by PI staining based flow cytometric analysis. Type of assay: functional, organism-based. In a few lines: as §1
For assay [7], the system named is Escherichia coli. The assay can be described thus: Potentiation of clarithromycin-induced antibacterial activity against Escherichia coli ATCC 25922 assessed as fold reduction in clarithromycin MIC at 12.5 ug/ml incubated for 24 hrs by spectrophotometric based assay.
In assay [8] the test system is Escherichia coli. The assay can be described thus: Increase in membrane potential in Escherichia coli ATCC 25922 at 25 ug/ml incubated fro 30 mins by DiOC2 probe based flow cytometric analysis. Type of assay: functional, organism-based. In a few lines: as §2
For assay [9], the system named is Escherichia coli. The assay can be described thus: Antibacterial activity against Escherichia coli ATCC 25922 incubated for 24 hrs by spectrophotometric based assay. Type of assay: functional. The note with it: ATCC 25922, 24 h. The gist of the method: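 Intrinsic MIC by broth microdilution. Log-phase cells at 5 × 10^5 CFU/ml in cation-adjusted Mueller-Hinton broth with two-fold serial dilutions of test compound. Aerobic incubation 24 h at 37 °C, then OD600 read. MIC is the lowest concentration giving ≥90% growth inhibition versus drug-free controls.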

Assay [10] has as its system Escherichia coli. Kind of assay: Induction of outer membrane permeabilization in Escherichia coli ATCC 25922 assessed as increase in propidium iodide uptake at 1.56 to 12.5 ug/ml by propidium iodide staining based flow cytometric analysis. Type of assay: functional, organism-based. The gist of the method: as §1
Assay [11] concerns Escherichia coli. The assay can be described thus: Induction of outer membrane permeabilization in Escherichia coli ATCC 25922 assessed as increase in NPN uptake at 1.56 to 12.5 ug/ml incubated for 10 mins by fluorescence assay. Type of assay: functional, organism-based. In a few lines:
as §4

The test system of assay [12] is Escherichia coli. The assay can be described thus: Induction of inner membrane permeabilization in Escherichia coli ATCC 25922 assessed as increase in propidium iodide uptake at 1.56 to 12.5 ug/ml by PI staining based flow cytometric analysis. Type of assay: functional, organism-based. The gist of the method: as §1
For assay [13], the system named is Escherichia coli. Kind of assay: Disruption of membrane potential in Escherichia coli ATCC 25922 at 12.5 ug/ml incubated fro 30 mins by DiOC2 probe based flow cytometric analysis. Type of assay: functional, organism-based. The gist of the method:
as §2

The test system of assay [14] is Escherichia coli ATCC 25922. Kind of assay: Inhibition of AcrAB-TolC efflux pump in Escherichia coli ATCC 25922 assessed as inhibition of Hoechst 33342 efflux at 1.56 to 12.5 ug/ml pre-incubated for 5 mins followed by glucose addition by Hoechst 33342 staining based fluorescence assay. The gist of the method:
as §3

Turning to `NCCC[C@H](N)CNCC(CCc1ccccc1)CCc1ccccc1`, the result in the assay on Escherichia coli [1], with Escherichia coli [6] and in the assay with Escherichia coli [8] was Active. Besides, the Ratio in the assay with Escherichia coli [2] was 32. The result in the assay with Escherichia coli [3] was inactive. In [4], the inhibition result is “Dose-dependent effect”. Besides, the Activity result in the assay with Escherichia coli [5] was “Dose-dependent effect”. Also, the “fold change (FC)” value with Escherichia coli [7] was determined as 128. The molecule also displayed an MIC in the assay with Escherichia coli [9] of 100 µg/mL (≈ 283 µM).
Take `CN(C)CCC[C@H](N)CNC(=O)C(CCc1ccccc1)CCc1ccccc1`: the “fold change (FC)” value in the assay with Escherichia coli [7] is listed as 2. The molecule also displayed a minimal inhibitory concentration (MIC) in the assay on Escherichia coli [9] of 200 µg/mL (≈ 506 µM).
The matching figures for `N=C(N)NCCC[C@H](N)CNC(=O)C(CCc1ccccc1)CCc1ccccc1`: 4 and greater than 200 µg/mL.
Regarding `NCCC[C@H](N)CNC(=O)CC(c1ccccc1)c1ccccc1`, the “fold change (FC)” value in the assay with Escherichia coli [7] is listed as 1. The same molecule showed an MIC in the assay on Escherichia coli [9] greater than 200 µg/mL.
For `NC[C@H](N)CNC(=O)C(CCc1ccccc1)CCc1ccccc1`, in that order: 16 and 200 µg/mL (≈ 589 µM).
As to `NCC[C@H](N)CCNCC(CCc1ccccc1)CCc1ccccc1`, the “fold change (FC)” value in the assay with Escherichia coli [7] came out at 64. The minimal inhibitory concentration (MIC) in the assay with Escherichia coli [9] came to 50 µg/mL (≈ 141 µM).
The matching figures for `NCCC[C@@H](N)CNC(=O)C(CCc1ccccc1)CCc1ccccc1`: 16 and 50 µg/mL (≈ 136 µM).
The matching figures for `NC[C@@H](N)CCCNCC(CCc1ccccc1)CCc1ccccc1`: 32 and 100 µg/mL (≈ 283 µM).
For `NCCC[C@H](N)CNC(=O)CCc1ccccc1`, in that order: 1 and greater than 200 µg/mL.
With `NCCC[C@H](N)CNC(=O)C(c1ccccc1)c1ccccc1`, the “fold change (FC)” value in the assay on Escherichia coli [7] was 2. This molecule also gave a minimum inhibitory concentration (MIC) against Escherichia coli [9] greater than 200 µg/mL.
For `NCCC[C@H](N)CNC(=O)C(CCc1ccccc1)CCc1ccccc1`, in that order: 16 and 50 µg/mL (≈ 136 µM).
On to `NCCC[C@H](N)CNC(=O)CC(CCc1ccccc1)CCc1ccccc1`, for which the result in the assay on Escherichia coli [10] and in the assay with Escherichia coli [12] was Active. The Activity result in the assay with Escherichia coli [11] is “Dose-dependent effect”. Moreover, the Ratio in the assay on Escherichia coli [2] was determined as 128. For the same molecule, in the assay on Escherichia coli [7], the “fold change (FC)” value was 512. Further, in the assay on Escherichia coli [13], the result was inactive. The molecule also gave an MIC with Escherichia coli [9] of 50 µg/mL (≈ 131 µM). The inhibition result in [14] was “Dose-dependent effect”.
For `CNCCC[C@H](N)CNC(=O)C(CCc1ccccc1)CCc1ccccc1`, in the assay on Escherichia coli [7], the “fold change (FC)” value came out at 2. Moreover, the lowest concentration to inhibit growth with Escherichia coli [9] (MIC) was 50 µg/mL (≈ 131 µM).
Regarding `CN(C)[C@@H](CCCN)CNC(=O)C(CCc1ccccc1)CCc1ccccc1`, in the assay with Escherichia coli [7], the “fold change (FC)” value is 2. Further, the MIC against Escherichia coli [9] stood at 100 µg/mL (≈ 253 µM).
The matching figures for `NCCC[C@H](N)CNC(=O)CCCc1ccccc1`: 1 and greater than 200 µg/mL.
For `CN[C@@H](CCCN)CNC(=O)C(CCc1ccccc1)CCc1ccccc1`, in that order: 1 and greater than 200 µg/mL.
The matching figures for `NCCC[C@H](N)CNC(=O)CC(Cc1ccccc1)Cc1ccccc1`: 16 and 200 µg/mL (≈ 566 µM).
Consider `NCC[C@H](N)CNC(=O)C(CCc1ccccc1)CCc1ccccc1`, for which, in the assay on Escherichia coli [7], the fold change (FC) was found to be 2. This molecule also displayed an MIC in the assay with Escherichia coli [9] of 100 µg/mL (≈ 283 µM).
For `NC[C@@H](N)CCCNC(=O)C(CCc1ccccc1)CCc1ccccc1`, in that order: 32 and 100 µg/mL (≈ 272 µM).
In the case of `NCCC[C@H](N)C(=O)NC(CCc1ccccc1)CCc1ccccc1`, in the assay with Escherichia coli [7], the “fold change (FC)” value was determined as 4. This molecule returned a minimum inhibitory concentration (MIC) against Escherichia coli [9] greater than 100 µg/mL.
The matching figures for `CN(C[C@@H](N)CCCN)C(=O)C(CCc1ccccc1)CCc1ccccc1`: 1 and greater than 200 µg/mL.
Take `N=C(N)NCCC[C@H](NC(=O)[C@@H](N)Cc1ccccc1)C(=O)Nc1ccc2ccccc2c1` [PABETAN] (H-Phe-Arg-βNA): in the assay on Escherichia coli [7], the “fold change (FC)” value was 4. In the assay on Escherichia coli [9], this molecule yielded an MIC greater than 200 µg/mL.
For `NNCCC[C@H](N)CNC(=O)C(CCc1ccccc1)CCc1ccccc1`, in that order: 1 and 200 µg/mL (≈ 523 µM).
For `NCCC[C@H](N)CNC(=O)C(Cc1ccccc1)Cc1ccccc1`, in that order: 1 and greater than 200 µg/mL.
For the molecule `NCC[C@H](N)CCNC(=O)C(CCc1ccccc1)CCc1ccccc1`, the “fold change (FC)” value in the assay on Escherichia coli [7] is recorded as 16. For the same molecule, in the assay on Escherichia coli [9], 200 µg/mL (≈ 544 µM) was the least that counted as inhibitory (MIC).

What is called MIC is the lowest concentration that inhibits growth of the organism.
